# Reference: ChEMBL document CHEMBL5257120 (Bioorg Med Chem, 2023)
# Experiments:
# K562 = test: Cytotoxicity against human K562 cells incubated for 72 hrs by Sulphorhodamine assay; assay type: functional, cell-based; conditions: K562, 72 h
# [1] = Toxicity in Swiss albino mouse assessed as change in body weight at 300 mg/kg, po administered for 7 days (reference value: 29.35 +/- 0.57 g); assay type: organism-based; conditions: in vivo, 168 h, time 7 day
# [2] = Toxicity in Swiss albino mouse assessed as haemoglobin level at 300 mg/kg, po administered for 7 days (reference value: 15.66 +/- 0.80 g/dl); assay type: organism-based; conditions: in vivo, 168 h, time 7 day
# [3] = Toxicity in Swiss albino mouse assessed as RBC level at 50 mg/kg, po administered for 7 days (reference value: 7.13 +/- 0.40 million/mm3); assay type: organism-based, Erythrocyte; conditions: in vivo, 168 h, time 7 day
# Outline: (§1)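 Single acute oral dose (5, 50, 300 or 1000 mg/kg) given to Swiss albino mice, n = 6, with 7-day observation. At the end, haematological and serum biochemical parameters were measured. Compared with untreated controls; mean ± SE, ANOVA, p < 0.05.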
# [4] = Hepatotoxicity in Swiss albino mouse assessed as alkaline phosphatase level at 5 mg/kg, po administered for 7 days (reference value: 260.10 +/- 26.76 U/L); assay type: toxicity, organism-based; conditions: in vivo, 168 h, time 7 day; outline: as §1
# [5] = Hepatotoxicity in Swiss albino mouse assessed as albumin level at 50 mg/kg, po administered for 7 days (reference value: 4.12 +/- 0.17 g/dl); assay type: toxicity, organism-based; conditions: in vivo, 168 h, time 7 day; outline: as §1
# [6] = Renal toxicity in Swiss albino mouse assessed as creatinine level at 1000 mg/kg, po administered for 7 days (reference value: 0.76 +/- 0.06 mg/dl); assay type: organism-based; conditions: in vivo, 168 h, time 7 day; outline: as §1
# [7] = Toxicity in Swiss albino mouse assessed as change in absolute kidney weight at 5 to 1000 mg/kg, po administered for 7 days; assay type: organism-based; conditions: in vivo, 168 h, dose 5-1000 mg/kg, time 7 day
# [8] = Toxicity in Swiss albino mouse assessed as change in relative lungs weight at 5 to 1000 mg/kg, po administered for 7 days; assay type: organism-based; conditions: in vivo, 168 h, dose 5-1000 mg/kg, time 7 day
# [9] = Toxicity in Swiss albino mouse assessed as change in relative kidney weight at 5 to 1000 mg/kg, po administered for 7 days; assay type: organism-based; conditions: in vivo, 168 h, dose 5-1000 mg/kg, time 7 day
smiles,measurement,setting,value
COc1cc(C2/C(=C/c3ccc(/C=C/C(=O)NO)cc3)C(=O)c3cc(OC)c(OC)c(OC)c32)cc(OC)c1OC (stereo not given),IC50,K562,3.27 µM
same,Activity,[1],30.22 g
same,Activity,[2],16.77 g/dL
same,Activity,[3],8.82 million/mm3
same,Activity,[4],221.34 U/L
same,Activity,[5],4.36 g/dL
same,Activity,[6],0.74 mg/dL
same,Activity,[7],Non-Toxic
same,Activity,[8],Non-Toxic
same,Activity,[9],Non-Toxic
